Hits are enriched below; roughly 3.5% of the tested compounds scored in any of these assays.
RGS4 block: RGS4 inhibitors, primary screen, cell-based, HEK293 M3R inducible RGS4, calcium flux | B-score at 10 µM | Regulator of G-protein signaling 4 (Homo sapiens), P49798 | hit rate 0.45% among 310,000 | Fluo-4 calcium flux; active compounds read high; triggered by carbachol at its EC20;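 active means B-score, a plate-corrected calcium signal, over three deviations above library mean, with baseline fluorescence within five deviations of library mean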;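 further: RGS4 expression induced by doxycycline in cells with stable M3 receptor; B-score is computed from the integrated fluorescence ratio over baseline after carbachol; higher B-score means a larger calcium signal and so more RGS4 inhibition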
Target sequence (P49798 whole entry, looked up): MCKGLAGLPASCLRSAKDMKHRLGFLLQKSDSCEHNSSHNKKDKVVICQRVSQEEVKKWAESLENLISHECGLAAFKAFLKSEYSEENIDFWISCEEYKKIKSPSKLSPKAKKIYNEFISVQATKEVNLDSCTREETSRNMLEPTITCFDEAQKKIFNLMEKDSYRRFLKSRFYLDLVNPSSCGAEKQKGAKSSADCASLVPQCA
MrgX1 allo act: positive allosteric modulators of MrgX1, primary screen, HEK293 cells, Fluo-4 calcium flux | FDSS; active compounds read high | B-score at 10 µM | hit rate 0.63% among 310,000 | AID 588675, 2011;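 active means plate-corrected calcium response at least 3 library SD above typical, normal starting fluorescence, not activating the receptor alone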;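 further: compound read alongside a low EC10 to EC30 dose of BAM8-22 agonist; peak minus trough fluorescence over baseline measured at the second addition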
Target sequence (Q96LB2 whole entry, looked up): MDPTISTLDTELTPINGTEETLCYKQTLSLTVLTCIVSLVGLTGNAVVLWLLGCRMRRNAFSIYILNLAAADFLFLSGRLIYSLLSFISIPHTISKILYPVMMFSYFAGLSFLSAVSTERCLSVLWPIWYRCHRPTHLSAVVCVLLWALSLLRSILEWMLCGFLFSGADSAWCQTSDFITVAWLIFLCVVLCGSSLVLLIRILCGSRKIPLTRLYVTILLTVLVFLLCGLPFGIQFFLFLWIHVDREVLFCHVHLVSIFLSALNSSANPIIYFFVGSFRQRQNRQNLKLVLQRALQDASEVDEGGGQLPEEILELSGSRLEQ
RGS4 pot: RGS4 potentiators or activators, primary screen, cell-based, HEK293 M3R inducible RGS4, calcium flux; AID 463111, 2010; carbachol calcium flux Fluo4; active compounds read low; B-score at 10 µM; hit rate 0.92% among 310,000;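 active means B-score of the integrated calcium signal more than 4 SD below the library mean, with starting fluorescence not abnormally high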;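 further: negative B-score means reduced calcium response which marks RGS4 activation or potentiation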
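Assay system: HEK293 FlpIn-TREx cells, stable M3R, doxycycline-inducible RGS4 / Probe or stimulus: carbachol, ECmax concentration / Times: overnight RGS4 induction, 30 min dye load 37 °C, 20 min compound RT / Signal: kinetic calcium fluorescence imaging with Fluo4-AM dye, 2 µM / Measure: Agonist-evoked peak-minus-minimum fluorescence over baseline, integrated ratio, B score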
MrgX1 antagonist: antagonists of human MrgX1 receptor, primary screen, HEK293 cells, Fluo-4 calcium flux. Mas-related G-protein coupled receptor member X1 (Homo sapiens), Q96LB2. BAM8-22 antagonism; active compounds read low. B-score at 10 µM. hit rate 1.3% among 310,000. AID 588676, 2011;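 active means calcium-response B-score plate-corrected more than 3 library SD below zero, starting fluorescence within 5 deviations, no agonist response on first addition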;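 further: peak minus trough fluorescence over baseline after final BAM8-22 challenge near maximal dose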
MrgX1 agonist: agonists of human MrgX1 receptor, primary screen, HEK293 cells, Fluo-4 calcium flux. B-score at 10 µM. AID 588627, 2011. Fluo-4 calcium fluorescence, agonist mode; active compounds read high. hit rate 0.44% among 310,000;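 active means calcium response B-score plate-corrected fluorescence ratio at least 3 library SD, with starting fluorescence B-score inside 5 SD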
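Material: HEK293 cells stably expressing human MrgX1 receptor | Quantity: 15,000 cells per well | Times: Cells plated overnight, dye loaded 0.5 h 37 °C, 0.5 h room temperature | Measured by: Kinetic Fluo-4 NW fluorescence of intracellular calcium | Control set: Positive and negative controls per plate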
RGS4 block valid: enhanced carbachol calcium response, M3R/RGS4 cells, RGS4 inhibitor project, cell-based, validation screen, HEK293 M3R/RGS4, calcium flux; carbachol calcium Fluo-4 fluorescence; carbachol added at its EC20; 0 = buffer wells, 100 = carbachol control; hit rate 65% among 1,700; AID 492999, 2010; shares compounds with RGS4 block; calcium response, % at 10 µM;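 active means duplicate-averaged calcium response above the buffer-only control mean plus 5 SD of those controls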;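 further: integrated fluorescence ratio F max minus min over baseline F0; higher response in RGS4-induced cells means RGS4 inhibition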
M3R Ca ctr: carbachol calcium response in non-induced M3R cells, confirmation, counter-screen for RGS4 inhibitor project, cell-based, HEK293 M3R; shares compounds with RGS4 block; carbachol calcium Fluo-4; submaximal (EC20) carbachol stimulus; buffer wells 0%, carbachol control wells 100%; activity (percent), % at 10 µM; hit rate 20% among 1,900; call rule not given here;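 further: RGS4 induction absent so cells express M3R without RGS4; higher means more calcium signal and flags a non-specific hit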
M3R basal Ca ctr: second RGS4 inhibitor counter-screen in uninduced cells lacking carbachol. AID 493001. shares compounds with RGS4 block. hit rate 22% among 1,900. calcium response (agonist-mode artifact), % at 10 µM. HEK293 M3R/RGS4 non-induced, Fluo-4 calcium, no carbachol; normalised: buffer wells 0%, carbachol wells 100%;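 active means duplicate-averaged calcium rise in uninduced cells above buffer wells' mean plus 5 SD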
An asterisk follows results filed as active.

How did CCOC(=O)c1ccc(N=c2sc(C(=O)OC)cc(=O)n2Cc2ccco2)cc1 do in these assays?
RGS4 block: inactive; MrgX1 allo act: inactive; RGS4 pot: inactive; MrgX1 antagonist: inactive; MrgX1 agonist: inactive; RGS4 block valid: inactive; M3R Ca ctr: inactive; M3R basal Ca ctr: inactive

Results for CC1(c2ccc(OC(F)F)cc2)NC(=O)N(CC(=O)Nc2ccc3[nH]c(=O)[nH]c3c2)C1=O (stereo not drawn) ?
RGS4 block: inactive; MrgX1 allo act: inactive; RGS4 pot: inactive; MrgX1 antagonist: inactive; MrgX1 agonist: inactive

How did COc1ccc(C(=O)N/C(N)=N/c2nc3ccccc3o2)cc1 do in these assays?
RGS4 block: inactive; MrgX1 allo act: inactive; RGS4 pot: inactive; MrgX1 antagonist: inactive; MrgX1 agonist: inactive

How did Cc1cc(C)c2[nH]c(=O)c(C(c3nnnn3C(C)(C)C)N(Cc3ccco3)CC3CCCO3)cc2c1 (stereo not drawn) do in these assays?
RGS4 block: inactive; MrgX1 allo act: inactive; RGS4 pot: inactive; MrgX1 antagonist: inactive; MrgX1 agonist: inactive; RGS4 block valid: inactive; M3R Ca ctr: inactive; M3R basal Ca ctr: inactive

Results for O=C(/C=C/c1cccnc1)c1cccc(O)c1 ?
RGS4 block: 12.1*; MrgX1 allo act: inactive; RGS4 pot: inactive; MrgX1 antagonist: inactive; MrgX1 agonist: inactive; RGS4 block valid: 37.0%*; M3R Ca ctr: inactive; M3R basal Ca ctr: inactive

How did CN(C)CCCNC(=O)/C(=C\c1ccc(-c2ccc(Br)cc2)o1)NC(=O)c1ccccc1 do in these assays?
RGS4 block: inactive; MrgX1 allo act: inactive; RGS4 pot: inactive; MrgX1 antagonist: inactive; MrgX1 agonist: inactive

Results for Cc1ccc(NC(=O)CN(C)C(=O)c2cccnc2Nc2cccc(C(F)(F)F)c2)cc1 ?
RGS4 block: 6.83*; MrgX1 allo act: inactive; RGS4 pot: inactive; MrgX1 antagonist: inactive; MrgX1 agonist: inactive; RGS4 block valid: 18.5%*; M3R Ca ctr: inactive; M3R basal Ca ctr: inactive

Results for Cc1ccc(N=c2oc3cc(O)ccc3cc2C(N)=O)cc1 ?
RGS4 block: inactive; MrgX1 allo act: inactive; RGS4 pot: inactive; MrgX1 antagonist: inactive; MrgX1 agonist: inactive; M3R Ca ctr: inactive; M3R basal Ca ctr: inactive

How did COc1cc(/C=C2/C(=O)NN(c3ccc(Cl)cc3)C2=O)ccc1OC(=O)c1ccco1 do in these assays?
RGS4 block: inactive; MrgX1 allo act: inactive; RGS4 pot: inactive; MrgX1 antagonist: inactive; MrgX1 agonist: inactive; M3R Ca ctr: inactive; M3R basal Ca ctr: 8.5%*

How did Cn1c(=O)c2[nH]c(N3CCCCC3)nc2n(C)c1=O do in these assays?
RGS4 block: inactive; MrgX1 allo act: inactive; RGS4 pot: inactive; MrgX1 antagonist: inactive; MrgX1 agonist: inactive

How did Cc1cc(N2CCOCC2)n2ncc(-c3ccc(Cl)cc3)c2n1 do in these assays?
RGS4 block: inactive; MrgX1 allo act: inactive; RGS4 pot: inactive; MrgX1 antagonist: inactive; MrgX1 agonist: inactive; RGS4 block valid: inactive; M3R Ca ctr: inactive; M3R basal Ca ctr: inactive

What do the screens show for `Cc1ccc(S(=O)(=O)N2CCCOC2CNC(=O)C(=O)NC2CCCCC2)cc1` (stereo not drawn)?
RGS4 block: inactive; MrgX1 allo act: inactive; RGS4 pot: inactive; MrgX1 antagonist: inactive; MrgX1 agonist: inactive; RGS4 block valid: inactive; M3R Ca ctr: inactive; M3R basal Ca ctr: inactive

How did Cc1csc(CN(C)C(=O)CC2C(=O)NCCN2Cc2ccc(F)c(F)c2)n1 (stereo not drawn) do in these assays?
RGS4 block: inactive; MrgX1 allo act: inactive; RGS4 pot: inactive; MrgX1 antagonist: inactive; MrgX1 agonist: inactive

What do the screens show for `CN(CC(=O)Nc1ccc(Cl)c(C(F)(F)F)c1)C(=O)c1ccc(N2CCOCC2)c([N+](=O)[O-])c1`?
RGS4 block: 5.37*; MrgX1 allo act: inactive; RGS4 pot: inactive; MrgX1 antagonist: inactive; MrgX1 agonist: inactive; RGS4 block valid: 11.5%*; M3R Ca ctr: inactive; M3R basal Ca ctr: 7.5%*

What do the screens show for `CN(C)c1ccc(/C=C/C(=O)c2cccnc2)cc1`?
RGS4 block: inactive; MrgX1 allo act: inactive; RGS4 pot: inactive; MrgX1 antagonist: inactive; MrgX1 agonist: inactive

What do the screens show for `Cc1ccc2nc(N3CCN(c4cccc(C)c4C)CC3)c3nnnn3c2c1`?
RGS4 block: inactive; MrgX1 allo act: inactive; RGS4 pot: inactive; MrgX1 antagonist: inactive; MrgX1 agonist: inactive

What do the screens show for `COc1cc(/C=C2\C(=O)ON=C2c2ccccc2)cc(Cl)c1O`?
RGS4 block: 13*; MrgX1 allo act: inactive; RGS4 pot: -7.86*; MrgX1 antagonist: inactive; MrgX1 agonist: 89.5*; RGS4 block valid: 40.0%*; M3R Ca ctr: inactive; M3R basal Ca ctr: 253.0%*

Results for CC(C)C(=O)Nc1ccc(S(=O)(=O)N2CCC(c3nc4ccccc4[nH]3)CC2)cc1 ?
RGS4 block: inactive; MrgX1 allo act: inactive; RGS4 pot: inactive; MrgX1 antagonist: inactive; MrgX1 agonist: inactive

Results for CC1CCN(c2c(NCC3CCC(C(=O)NCCCc4ccccc4)CC3)c(=O)c2=O)CC1 (stereo not drawn) ?
RGS4 block: 6.42*; MrgX1 allo act: inactive; RGS4 pot: inactive; MrgX1 antagonist: inactive; MrgX1 agonist: inactive; RGS4 block valid: 6.0%*; M3R Ca ctr: inactive; M3R basal Ca ctr: inactive

Results for C=C(C)CNC(=S)N/N=C/c1c(F)cccc1F ?
RGS4 block: inactive; MrgX1 allo act: inactive; RGS4 pot: inactive; MrgX1 antagonist: inactive; MrgX1 agonist: inactive

What do the screens show for `CC(C)(C)c1cc(-n2ccnc2)n2ncc(-c3ccc(Cl)cc3)c2n1`?
RGS4 block: 4.7*; MrgX1 allo act: inactive; RGS4 pot: inactive; MrgX1 antagonist: inactive; MrgX1 agonist: inactive; RGS4 block valid: 14.5%*; M3R Ca ctr: inactive; M3R basal Ca ctr: inactive
